Source: ChEMBL document CHEMBL4325886, “Synthesis and SAR studies of novel benzodiazepinedione-based inhibitors of Clostridium difficile (C. difficile) toxin B (TcdB)” (Bioorg Med Chem Lett, 2018)

Legend:
Toxin B [1] = molecular target: T1, Toxin B (Clostridioides difficile, UniProt P18177); assay: Inhibition of C-terminal 6-His tagged recombinant Clostridium difficile toxin B glucosyltransferase domain assessed as reduction in UDP-glucose hydrolysis activity using UDP-glucose substrate and ADP Alexa633 tracer incubated for 3 hrs by fluorescence polarization assay
[2] = Metabolic stability in mouse plasma assessed as parent compound remaining after 2 hrs; format: ADME, cell-free
Summary of the method: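 Compound incubated in mouse plasma for 2 h. Parent compound remaining was measured, and the carboxylic acid hydrolysis product was also monitored.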

Toxin B [3] = molecular target: T1, Toxin B; assay: Inhibition of Clostridium difficile toxin B […] CHO cells assessed as reduction in caspase 3/7 activation pre-incubated for 1 hr before TcdB addition by luminescence based assay; format: cell-based
[4] = Metabolic stability in human liver microsomes assessed as parent compound remaining after 15 mins; format: ADME, Microsome; conditions: read-out: Stability
[5] = Metabolic stability in mouse liver microsomes assessed as parent compound remaining after 15 mins; format: ADME, Microsome; conditions: read-out: Stability
Toxin A = Toxin A (Clostridioides difficile, UniProt P16154); assay: Inhibition of Clostridium difficile toxin A […] CHO cells assessed as reduction in caspase 3/7 activation pre-incubated for 1 hr before TcdA addition by luminescence based assay; format: cell-based
[6] = Clearance in CD-1 mouse at 1 mg/kg, iv; format: ADME, organism-based; conditions: in vivo
Summary of the method: (§1)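 CD-1 mice, single dose. The i.v. dose was 1 mg/kg in 40% PEG400/5% ethanol/55% water (v/v/v). The p.o. dose was 10 mg/kg in 20% PEG400/80% (0.5% (w/v) CMC with 0.25% (v/v) Tween 80) (v/v). Plasma samples were analysed to derive Cl, T1/2, Vz, AUC0-inf, Cmax, Tmax and oral bioavailability F.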

[7] = Elimination half life in CD-1 mouse at 1 mg/kg, iv; format: ADME, organism-based; conditions: in vivo, read-out: beta t1/2 (converted); summary of the method: as §1
[8] = Apparent volume of distribution during terminal phase in CD-1 mouse at 1 mg/kg, iv; format: ADME, organism-based; conditions: in vivo; summary of the method: as §1
[9] = AUC (0 to infinity) in CD-1 mouse at 1 mg/kg, iv; format: ADME, organism-based; set-up: dose 1 mg/kg, time infinity, route intravenous; conditions: in vivo; summary of the method: as §1
[10] = AUC (0 to infinity) in CD-1 mouse at 10 mg/kg, po; format: ADME, organism-based; set-up: dose 10 mg/kg, time infinity, route oral; conditions: in vivo; summary of the method: as §1
[11] = Cmax in CD-1 mouse at 1 mg/kg, iv; format: ADME, organism-based; set-up: dose 1 mg/kg, route intravenous; conditions: in vivo; summary of the method: as §1
[12] = Cmax in CD-1 mouse at 10 mg/kg, po; format: ADME, organism-based; set-up: dose 10 mg/kg, route oral; conditions: in vivo; summary of the method: as §1
[13] = Tmax in CD-1 mouse at 10 mg/kg, po; format: ADME, organism-based; conditions: in vivo; summary of the method: as §1
[14] = Oral bioavailability in CD-1 mouse at 10 mg/kg; format: ADME, organism-based; conditions: in vivo; summary of the method: as §1
[15] = Apparent oral clearance in hamster at 10 mg/kg, po; format: ADME, organism-based; conditions: cricetinae, in vivo
[16] = Elimination half life in hamster at 10 mg/kg, po; format: ADME, organism-based; conditions: cricetinae, in vivo, read-out: beta t1/2 (converted)
[17] = AUC(infinity) in hamster at 10 mg/kg, po; format: ADME, organism-based; set-up: dose 10 mg/kg, time infinity, route oral; conditions: cricetinae, in vivo
[18] = Cmax in hamster at 10 mg/kg, po; format: ADME, organism-based; set-up: dose 10 mg/kg, route oral; conditions: cricetinae, in vivo
[19] = Tmax in hamster at 10 mg/kg, po; format: ADME, organism-based; conditions: cricetinae, in vivo
Clostridioides difficile [20] = assay: Antibacterial activity against Clostridium difficile infected hamster assessed as host survival at 50 mg/kg, po bid treated for 7 days (reference value: 2.3 days); format: functional
Clostridioides difficile [21] = assay: Antibacterial activity against Clostridium difficile infected hamster assessed as host survival at 5 mg/kg, po bid treated for 7 days (reference value: 2.3 days); format: functional

Sequence of Toxin A (P16154 whole entry): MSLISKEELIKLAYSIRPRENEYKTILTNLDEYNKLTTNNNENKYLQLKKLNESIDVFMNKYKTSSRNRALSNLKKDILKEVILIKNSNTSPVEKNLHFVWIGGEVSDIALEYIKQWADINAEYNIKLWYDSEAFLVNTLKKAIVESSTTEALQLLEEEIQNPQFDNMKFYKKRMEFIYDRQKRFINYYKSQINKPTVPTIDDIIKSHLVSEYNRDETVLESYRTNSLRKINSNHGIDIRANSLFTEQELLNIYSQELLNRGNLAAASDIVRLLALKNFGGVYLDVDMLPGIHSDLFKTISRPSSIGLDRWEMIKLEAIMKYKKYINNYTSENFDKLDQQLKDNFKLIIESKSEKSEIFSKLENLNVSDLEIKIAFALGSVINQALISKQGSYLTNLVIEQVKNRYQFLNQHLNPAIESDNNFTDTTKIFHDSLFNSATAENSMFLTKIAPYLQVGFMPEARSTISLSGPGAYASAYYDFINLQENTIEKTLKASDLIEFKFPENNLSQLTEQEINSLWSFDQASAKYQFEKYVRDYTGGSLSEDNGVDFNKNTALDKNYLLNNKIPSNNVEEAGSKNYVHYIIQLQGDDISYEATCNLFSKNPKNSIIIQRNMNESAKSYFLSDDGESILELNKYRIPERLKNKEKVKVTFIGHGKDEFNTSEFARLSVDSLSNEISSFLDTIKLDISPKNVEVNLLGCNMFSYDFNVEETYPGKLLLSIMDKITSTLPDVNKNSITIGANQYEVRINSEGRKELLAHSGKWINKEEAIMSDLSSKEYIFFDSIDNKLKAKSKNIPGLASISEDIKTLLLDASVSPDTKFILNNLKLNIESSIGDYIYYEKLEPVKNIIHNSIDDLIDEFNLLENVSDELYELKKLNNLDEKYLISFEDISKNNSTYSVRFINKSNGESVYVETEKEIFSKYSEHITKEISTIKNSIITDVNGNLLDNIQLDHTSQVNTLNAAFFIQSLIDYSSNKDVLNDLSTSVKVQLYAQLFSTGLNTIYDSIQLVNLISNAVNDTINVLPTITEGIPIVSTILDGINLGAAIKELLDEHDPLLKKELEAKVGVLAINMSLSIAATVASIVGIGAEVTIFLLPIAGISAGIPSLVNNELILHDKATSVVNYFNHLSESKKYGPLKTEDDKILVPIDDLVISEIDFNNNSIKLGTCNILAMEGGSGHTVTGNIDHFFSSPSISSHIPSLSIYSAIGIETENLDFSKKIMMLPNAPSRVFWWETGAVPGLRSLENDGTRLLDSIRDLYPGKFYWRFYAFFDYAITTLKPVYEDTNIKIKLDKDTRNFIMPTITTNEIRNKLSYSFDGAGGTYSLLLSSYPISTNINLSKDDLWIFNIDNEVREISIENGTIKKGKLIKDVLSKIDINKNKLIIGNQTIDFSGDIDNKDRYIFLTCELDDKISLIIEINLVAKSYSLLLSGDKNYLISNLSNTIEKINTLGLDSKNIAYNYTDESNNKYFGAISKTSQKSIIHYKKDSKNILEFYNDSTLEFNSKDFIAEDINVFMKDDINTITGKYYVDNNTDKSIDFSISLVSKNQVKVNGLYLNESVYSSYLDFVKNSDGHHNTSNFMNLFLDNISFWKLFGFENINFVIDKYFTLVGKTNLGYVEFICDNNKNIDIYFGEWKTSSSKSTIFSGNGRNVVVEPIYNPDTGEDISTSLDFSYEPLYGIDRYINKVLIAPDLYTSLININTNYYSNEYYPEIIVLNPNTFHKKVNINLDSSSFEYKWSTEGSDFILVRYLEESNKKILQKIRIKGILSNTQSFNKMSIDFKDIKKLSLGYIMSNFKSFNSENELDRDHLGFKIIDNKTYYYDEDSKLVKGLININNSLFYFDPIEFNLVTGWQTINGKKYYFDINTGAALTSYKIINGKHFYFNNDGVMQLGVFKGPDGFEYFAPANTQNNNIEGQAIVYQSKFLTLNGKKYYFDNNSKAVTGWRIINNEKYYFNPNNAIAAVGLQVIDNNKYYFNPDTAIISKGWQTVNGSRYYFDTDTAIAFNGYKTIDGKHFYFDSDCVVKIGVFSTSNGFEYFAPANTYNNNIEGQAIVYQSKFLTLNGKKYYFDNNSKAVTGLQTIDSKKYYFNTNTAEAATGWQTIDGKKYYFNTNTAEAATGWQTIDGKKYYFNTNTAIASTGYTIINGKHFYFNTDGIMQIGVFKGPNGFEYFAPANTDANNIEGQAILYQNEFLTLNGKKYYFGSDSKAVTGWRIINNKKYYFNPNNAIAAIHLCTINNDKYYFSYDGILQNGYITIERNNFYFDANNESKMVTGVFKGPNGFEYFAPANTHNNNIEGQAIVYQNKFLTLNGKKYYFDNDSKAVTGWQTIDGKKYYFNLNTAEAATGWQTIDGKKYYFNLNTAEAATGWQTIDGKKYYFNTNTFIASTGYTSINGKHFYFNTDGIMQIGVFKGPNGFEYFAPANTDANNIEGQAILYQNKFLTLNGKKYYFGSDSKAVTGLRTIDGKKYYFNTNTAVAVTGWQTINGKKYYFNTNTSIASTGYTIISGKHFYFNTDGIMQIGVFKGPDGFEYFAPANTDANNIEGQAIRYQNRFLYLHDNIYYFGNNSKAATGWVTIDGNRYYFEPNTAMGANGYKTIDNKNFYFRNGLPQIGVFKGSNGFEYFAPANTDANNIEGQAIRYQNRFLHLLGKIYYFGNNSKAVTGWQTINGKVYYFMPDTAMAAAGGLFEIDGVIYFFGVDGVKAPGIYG
T1 sequence (P18177 whole entry, the tested form may be a part): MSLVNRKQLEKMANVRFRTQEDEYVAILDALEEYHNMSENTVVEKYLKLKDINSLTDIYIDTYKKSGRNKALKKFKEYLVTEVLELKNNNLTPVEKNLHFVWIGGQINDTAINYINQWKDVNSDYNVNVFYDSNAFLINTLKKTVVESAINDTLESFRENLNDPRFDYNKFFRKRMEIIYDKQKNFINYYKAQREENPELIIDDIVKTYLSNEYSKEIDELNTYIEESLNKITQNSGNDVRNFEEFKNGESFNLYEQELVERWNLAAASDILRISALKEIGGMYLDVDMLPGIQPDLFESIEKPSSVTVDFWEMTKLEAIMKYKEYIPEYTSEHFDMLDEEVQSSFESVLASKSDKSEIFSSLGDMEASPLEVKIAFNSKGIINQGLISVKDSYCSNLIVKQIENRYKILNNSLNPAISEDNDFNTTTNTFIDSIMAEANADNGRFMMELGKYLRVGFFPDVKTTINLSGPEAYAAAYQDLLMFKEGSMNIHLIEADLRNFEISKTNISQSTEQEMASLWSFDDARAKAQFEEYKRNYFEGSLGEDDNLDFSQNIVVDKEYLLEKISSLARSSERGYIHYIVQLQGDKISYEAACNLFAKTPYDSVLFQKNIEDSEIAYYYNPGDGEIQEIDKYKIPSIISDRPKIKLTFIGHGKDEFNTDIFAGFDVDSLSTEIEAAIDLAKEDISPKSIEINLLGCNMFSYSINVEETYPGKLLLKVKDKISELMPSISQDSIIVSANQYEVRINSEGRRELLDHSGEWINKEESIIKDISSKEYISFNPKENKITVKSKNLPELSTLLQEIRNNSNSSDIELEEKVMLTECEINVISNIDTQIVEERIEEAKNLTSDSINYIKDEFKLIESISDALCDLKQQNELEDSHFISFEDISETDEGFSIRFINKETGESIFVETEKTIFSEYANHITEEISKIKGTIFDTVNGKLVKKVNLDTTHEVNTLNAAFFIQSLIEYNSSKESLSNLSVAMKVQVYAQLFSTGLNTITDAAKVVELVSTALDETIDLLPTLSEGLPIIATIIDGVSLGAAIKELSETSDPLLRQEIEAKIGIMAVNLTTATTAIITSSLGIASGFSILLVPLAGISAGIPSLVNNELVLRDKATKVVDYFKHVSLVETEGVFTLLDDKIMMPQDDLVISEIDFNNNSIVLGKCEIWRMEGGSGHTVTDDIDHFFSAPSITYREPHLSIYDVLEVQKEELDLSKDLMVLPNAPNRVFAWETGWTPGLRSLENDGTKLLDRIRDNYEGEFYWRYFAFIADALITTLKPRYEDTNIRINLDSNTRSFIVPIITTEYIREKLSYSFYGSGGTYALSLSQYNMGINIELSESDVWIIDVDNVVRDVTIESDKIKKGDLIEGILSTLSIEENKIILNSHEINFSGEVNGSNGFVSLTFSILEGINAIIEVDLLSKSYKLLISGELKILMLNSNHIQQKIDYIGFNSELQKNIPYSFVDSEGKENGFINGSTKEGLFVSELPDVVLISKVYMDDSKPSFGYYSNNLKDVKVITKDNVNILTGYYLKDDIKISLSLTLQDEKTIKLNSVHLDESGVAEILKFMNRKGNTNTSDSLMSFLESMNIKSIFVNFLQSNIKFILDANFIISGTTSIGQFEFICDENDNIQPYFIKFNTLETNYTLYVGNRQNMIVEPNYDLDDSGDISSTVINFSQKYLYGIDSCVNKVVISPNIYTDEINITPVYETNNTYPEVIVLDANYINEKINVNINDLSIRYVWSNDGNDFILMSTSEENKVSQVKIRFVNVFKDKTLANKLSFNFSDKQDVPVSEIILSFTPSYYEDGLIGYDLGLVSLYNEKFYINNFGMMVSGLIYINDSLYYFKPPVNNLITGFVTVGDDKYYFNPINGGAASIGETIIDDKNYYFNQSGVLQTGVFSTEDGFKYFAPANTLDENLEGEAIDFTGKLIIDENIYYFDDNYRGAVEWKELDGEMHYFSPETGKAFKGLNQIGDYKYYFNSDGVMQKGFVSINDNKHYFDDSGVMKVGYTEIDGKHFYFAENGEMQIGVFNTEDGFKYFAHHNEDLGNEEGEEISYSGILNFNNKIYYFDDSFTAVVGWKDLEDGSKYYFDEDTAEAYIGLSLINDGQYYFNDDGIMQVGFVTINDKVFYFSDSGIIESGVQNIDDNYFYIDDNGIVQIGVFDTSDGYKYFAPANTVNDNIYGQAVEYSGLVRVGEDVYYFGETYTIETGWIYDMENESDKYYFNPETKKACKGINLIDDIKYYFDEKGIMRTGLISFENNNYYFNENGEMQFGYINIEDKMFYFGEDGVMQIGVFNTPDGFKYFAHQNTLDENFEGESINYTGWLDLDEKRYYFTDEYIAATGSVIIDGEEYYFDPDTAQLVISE

Row | Compound | IC50 (Toxin B [1]) [nM] | IC50 (Toxin B [3]) [nM] | remaining at 0.25 h [4] [%] | remaining at 0.25 h [5] [%] | IC50 (Toxin A) [nM] | further results
1 | O=C(O)c1ccc(CN2C(=O)c3ccc(Cl)cc3NC(=O)[C@H]2Cc2ccccn2)cc1 | 180 | – | – | – | – | –
2 | COc1cnc(NC(=O)c2ccc(CN3C(=O)c4ccc(Cl)cc4NC(=O)[C@H]3Cc3ccccn3)cc2)nc1 | – | 3 | – | – | – | Stability ([2]; 2 h): Unstable
3 | Cc1cc(CN2C(=O)c3ccc(Cl)cc3NC(=O)[C@H]2Cc2ccccn2)ccc1C(=O)Nc1ccc(F)cn1 | 8 | 62 | 85 | 60 | 860 | –
4 | COc1cc(CN2C(=O)c3ccc(Cl)cc3NC(=O)[C@H]2Cc2ccccn2)ccc1C(=O)Nc1ccc(C)cn1 | 9 | 1900 | 62 | 49 | 11000 | –
5 | Cc1cnc(NC(=O)c2ccc(CN3C(=O)c4ccc(Cl)cc4NC(=O)[C@H]3Cc3ccccn3)cc2Cl)nc1 | 4 | 130 | 79 | 33 | 1500 | –
6 | Cc1ccnc(C(=O)c2ccc(CN3C(=O)c4ccc(Cl)cc4NC(=O)[C@H]3Cc3ccccn3)cc2)c1 | 74 | – | 26 | 48 | – | –
7 | Cc1cnc(NC(=O)c2ccc(CN3C(=O)c4ccc(Cl)cc4NC(=O)[C@H]3Cc3ccccn3)cc2C)nc1 | 4 | 130 | 74 | 44 | 3000 | –
8 | Cc1cnc(NC(=O)c2ccc(CN3C(=O)c4ccc(Cl)cc4NC(=O)[C@H]3Cc3ccccn3)cc2Cl)cn1 | 9 | 220 | 81 | 79 | 2100 | –
9 | O=C(c1ccc(CN2C(=O)c3ccc(Cl)cc3NC(=O)[C@H]2Cc2ccccn2)cc1)c1c[nH]c2cccnc12 | 2 | 1800 | 87 | 93 | 18000 | –
10 | Cc1ccc(NC(=O)c2ccc(CN3C(=O)c4ccc(Cl)cc4NC(=O)[C@H]3Cc3ccccn3)cc2C)nc1 | 7 | 61 | 61 | 31 | 860 | –
11 | O=C(c1ccc(CN2C(=O)c3ccc(Cl)cc3NC(=O)[C@H]2Cc2ccccn2)cc1)c1cccn2ncnc12 | 61 | 1600 | 15 | 44 | – | –
12 | Cc1cc(CN2C(=O)c3ccc(Cl)cc3NC(=O)[C@H]2Cc2ccccn2)ccc1C(=O)Nc1ccc(C(F)(F)F)cn1 | 20 | 170 | 100 | 99 | 2400 | –
13 | COc1cc(CN2C(=O)c3ccc(Cl)cc3NC(=O)[C@H]2Cc2ccccn2)ccc1C(=O)Nc1ccc(F)cn1 | 14 | 1100 | 94 | 67 | 17000 | –
14 | Cn1ccnc1C(=O)c1ccc(CN2C(=O)c3ccc(Cl)cc3NC(=O)[C@H]2Cc2ccccn2)cc1 | 190 | > 100000 | 49 | 33 | > 100000 | –
15 | Cn1cc(C(=O)c2ccc(CN3C(=O)c4ccc(Cl)cc4NC(=O)[C@H]3Cc3ccccn3)cc2)c2ncccc21 | 6 | 330 | 67 | 76 | 5300 | –
16 | O=C(O)c1ccc(CN2C(=O)c3ccc(Cl)cc3NC(=O)[C@H]2Cc2ccccn2)cc1Cl | 480 | – | – | – | – | –
17 | COc1cnc(NC(=O)c2ccc(CN3C(=O)c4ccc(Cl)cc4NC(=O)[C@H]3Cc3ccccn3)cc2C)nc1 | 4 | 29 | 82 | 39 | 690 | –
18 | COc1ccc(NC(=O)c2ccc(CN3C(=O)c4ccc(Cl)cc4NC(=O)[C@H]3Cc3ccccn3)cc2C)nc1 | 10 | 71 | 68 | 51 | 480 | –

Row | Compound | IC50 (Toxin B [1]) [nM] | IC50 (Toxin B [3]) [nM] | remaining at 0.25 h [4] [%] | remaining at 0.25 h [5] [%] | IC50 (Toxin A) [nM] | further results
19 | COc1ccc(NC(=O)c2ccc(CN3C(=O)c4ccc(Cl)cc4NC(=O)[C@H]3Cc3ccccn3)cc2OC)nc1 | 5 | 130 | 78 | 71 | 1100 | –
20 | O=C(Nc1ccc(F)cn1)c1ccc(CN2C(=O)c3ccc(Cl)cc3NC(=O)[C@H]2Cc2ccccn2)cc1Cl | 4 | 130 | 88 | 69 | 1800 | –
21 | COc1ccc(NC(=O)c2ccc(CN3C(=O)c4ccc(Cl)cc4NC(=O)[C@H]3Cc3ccccn3)cc2Cl)nc1 | 5 | 61 | 100 | 71 | 760 | remaining at 2 h ([2]; read-out: Stability): 100%
22 | O=C(c1ccc(CN2C(=O)c3ccc(Cl)cc3NC(=O)[C@H]2Cc2ccccn2)cc1)c1cccn2ccnc12 | 8 | 660 | 44 | 27 | 8100 | –
23 | Cc1cccc(C(=O)c2ccc(CN3C(=O)c4ccc(Cl)cc4NC(=O)[C@H]3Cc3ccccn3)cc2)n1 | 340 | – | 25 | 3 | – | –
24 | COc1cnc(NC(=O)c2ccc(CN3C(=O)c4ccc(Cl)cc4NC(=O)[C@H]3Cc3ccccn3)cc2Cl)nc1 | 4 | 53 | 73 | 38 | 920 | –
25 | Cc1cc(CN2C(=O)c3ccc(Cl)cc3NC(=O)[C@H]2Cc2ccccn2)ccc1C(=O)Nc1ccc(C#N)cn1 | 3 | 78 | 90 | 70 | – | –
26 | Cc1ccc(C(=O)c2ccc(CN3C(=O)c4ccc(Cl)cc4NC(=O)[C@H]3Cc3ccccn3)cc2)nc1 | 38 | 5900 | 57 | 68 | 23000 | –
27 | O=C(c1ccc(CN2C(=O)c3ccc(Cl)cc3NC(=O)[C@H]2Cc2ccccn2)cc1)c1ccccn1 | 45 | 4200 | 64 | 79 | 37000 | –
28 | O=C(Nc1ccc(C(F)(F)F)cn1)c1ccc(CN2C(=O)c3ccc(Cl)cc3NC(=O)[C@H]2Cc2ccccn2)cc1Cl | 18 | 250 | 94 | 92 | 6300 | clearance [6]: 28 mL/min/kg; half-life [7]: 2.6 h; Vz/F [8]: 6.2 L/kg; AUC(0-inf) [9]: 592 ng·h/mL; AUC(0-inf) [10]: 9420 ng·h/mL; Cmax [11]: 312 ng/mL; Cmax [12]: 1530 ng/mL; Tmax [13]: 0.25 h; F [14]: 159%; CL/F [15]: 7.8 mL/min/kg; half-life [16]: 10 h; AUC(0-inf) [17]: 21500 ng·h/mL; Cmax [18]: 2750 ng/mL; Tmax [19]: 0.25 h; MST (Clostridioides difficile [20]): 12.3 days
29 | Cn1cnc(C(=O)c2ccc(CN3C(=O)c4ccc(Cl)cc4NC(=O)[C@H]3Cc3ccccn3)cc2)c1 | 230 | > 100000 | 44 | 16 | > 100000 | –
30 | N#Cc1ccc(NC(=O)c2ccc(CN3C(=O)c4ccc(Cl)cc4NC(=O)[C@H]3Cc3ccccn3)cc2Cl)nc1 | 8 | 52 | 90 | 84 | – | –
31 | Cc1ccc(NC(=O)c2ccc(CN3C(=O)c4ccc(Cl)cc4NC(=O)[C@H]3Cc3ccccn3)cc2Cl)nc1 | 5 | 24 | 57 | 57 | 580 | –
32 | O=C(O)c1c(Cl)cc(CN2C(=O)c3ccc(Cl)cc3NC(=O)[C@H]2Cc2ccccn2)cc1Cl | 7400 | – | – | – | – | –
33 | COc1cc(CN2C(=O)c3ccc(Cl)cc3NC(=O)[C@H]2Cc2ccccn2)ccc1C(=O)Nc1ccc(C(F)(F)F)cn1 | 41 | 660 | 100 | 83 | 31000 | –
34 | COc1cnc(NC(=O)c2ccc(CN3C(=O)c4ccc(Cl)cc4NC(=O)[C@H]3Cc3ccccn3)cc2Cl)cn1 | 21 | 490 | 100 | 68 | 3400 | –
35 | CN[C@H](CC(C)C)C(=O)N[C@H]1C(=O)N[C@@H](CC(N)=O)C(=O)N[C@H]2C(=O)N[C@H]3C(=O)N[C@H](C(=O)N[C@H](C(=O)O)c4cc(O)cc(O)c4-c4cc3ccc4O)[C@H](O)c3ccc(c(Cl)c3)Oc3cc2cc(c3O[C@@H]2O[C@H](CO)[C@@H](O)[C@H](O)[C@H]2O[C@H]2C[C@](C)(N)[C@H](O)[C@H](C)O2)Oc2ccc(cc2Cl)[C@H]1O [VANCOMYCIN] | – | – | – | – | – | MST (Clostridioides difficile [21]): 12 days
